The target of one data set is T1, ATP-dependent translocase ABCB1 (Homo sapiens, UniProt P08183). In words: TP_TRANSPORTER: Rhodamine 123 accumulation in Caco-2 cells. In kind it is functional, cell-based. The gist of the method: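 Caco-2 monolayers (passages 40–66) grown 14 days on collagen-coated 24-well plates. Cells were equilibrated in HBSS with 4 mM bicarbonate and 10 mM HEPES, pH 7.4, then exposed to 15 μM rhodamine-123 ± sample (2 mg ml−1 extracts) for 2 h at 37°C. After ice-cold PBS/0.05% azide washes, fluorescence was read at ex 485/em 544 nm. Expressed as % of control, mean±s.d., n=4.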
T1 sequence (P08183 whole entry): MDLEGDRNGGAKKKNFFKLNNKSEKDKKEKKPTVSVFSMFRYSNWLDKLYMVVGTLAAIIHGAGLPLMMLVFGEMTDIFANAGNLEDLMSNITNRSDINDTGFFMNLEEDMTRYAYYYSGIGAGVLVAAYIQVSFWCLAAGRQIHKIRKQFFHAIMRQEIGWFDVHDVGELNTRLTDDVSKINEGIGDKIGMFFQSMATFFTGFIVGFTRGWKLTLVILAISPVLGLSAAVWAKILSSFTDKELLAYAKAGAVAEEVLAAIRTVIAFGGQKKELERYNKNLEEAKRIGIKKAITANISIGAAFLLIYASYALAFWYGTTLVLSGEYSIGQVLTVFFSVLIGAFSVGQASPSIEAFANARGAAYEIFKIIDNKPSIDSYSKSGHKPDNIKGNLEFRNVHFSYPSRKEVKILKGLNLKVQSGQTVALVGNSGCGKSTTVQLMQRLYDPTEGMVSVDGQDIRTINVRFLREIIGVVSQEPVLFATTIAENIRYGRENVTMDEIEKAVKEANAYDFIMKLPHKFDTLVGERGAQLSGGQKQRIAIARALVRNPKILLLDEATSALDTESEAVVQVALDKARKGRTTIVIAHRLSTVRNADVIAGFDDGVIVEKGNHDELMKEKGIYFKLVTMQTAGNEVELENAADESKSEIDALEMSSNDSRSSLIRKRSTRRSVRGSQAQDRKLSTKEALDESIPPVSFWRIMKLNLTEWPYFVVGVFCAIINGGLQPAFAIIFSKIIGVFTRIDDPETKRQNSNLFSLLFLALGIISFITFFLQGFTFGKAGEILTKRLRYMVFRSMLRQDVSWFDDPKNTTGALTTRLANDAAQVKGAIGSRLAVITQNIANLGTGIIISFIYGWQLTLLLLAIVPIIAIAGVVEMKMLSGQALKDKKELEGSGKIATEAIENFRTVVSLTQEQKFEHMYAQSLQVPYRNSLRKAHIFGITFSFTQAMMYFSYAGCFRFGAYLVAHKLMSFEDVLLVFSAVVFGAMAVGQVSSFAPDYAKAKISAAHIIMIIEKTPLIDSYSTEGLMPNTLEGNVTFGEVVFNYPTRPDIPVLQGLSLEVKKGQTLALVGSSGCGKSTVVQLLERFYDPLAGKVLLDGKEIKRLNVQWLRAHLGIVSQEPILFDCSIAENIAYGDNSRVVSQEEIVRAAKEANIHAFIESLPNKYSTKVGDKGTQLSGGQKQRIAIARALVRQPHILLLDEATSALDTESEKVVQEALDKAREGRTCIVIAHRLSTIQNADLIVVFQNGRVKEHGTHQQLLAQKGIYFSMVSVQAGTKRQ
In the case of BITTER MELON, the Activity entry was “inhibitor [+]”.

A further data set deals with T1, ATP-dependent translocase ABCB1. In words: TP_TRANSPORTER: Daunomycin accumulation in Caco-2 cells. In kind it is functional, cell-based. The essentials: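 Caco-2 monolayers (passages 40–66) grown 14 days on collagen-coated 24-well plates. After two PBS washes and equilibration in HBSS with 4 mM bicarbonate and 10 mM HEPES, pH 7.4, cells were incubated with 40 nM [3H]-daunomycin ± sample for 2 h at 37°C. Ice-cold PBS/0.05% azide washes, Triton X-100 lysis, scintillation counting. Expressed as % of control, mean±s.d., n=3.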
Take `CCCCCCCCCCCCCC(=O)OCC(O)CO` (stereo unspecified): the Activity result is “inhibitor [+]”.
As for `CCCCCCCCCCCCCCCC(=O)OCC(CO)OC(=O)CCCCCCCCCCCCCCC` (stereo unspecified) [1,2-Dipalmitin], the Activity result was “is not an inhibitor [-]”.
On to `CCCCCCCCCCCCCCCC(=O)OCC(O)COC(=O)CCCCCCCCCCCCCCC` [1,3-Dipalmitin], for which the Activity result is “is not an inhibitor [-]”.
With `CCCCC/C=C/C/C=C/CCCCCCCC(=O)OCC(O)CO` (stereo unspecified) [1-Monolinolein], the Activity result was “inhibitor [+]”.
Take `CC/C=C/C/C=C/C/C=C/CCCCCCCC(=O)OCC(O)CO` (stereo unspecified) [1-Monolinolenin]: the Activity entry is “inhibitor [+]”.
Regarding `CCCCCCCCCCCCCCCC(=O)OCC(O)CO` (stereo unspecified) [1-Monopalmitin], the Activity entry was “inhibitor [+]”.
For the compound `CCCCCC/C=C\CCCCCCCC(=O)OCC(O)CO` (stereo unspecified) [1-Monopalmitolein], the Activity result was “inhibitor [+]”.
Consider `OCC(O)CO` [GLYCERIN], for which the Activity result was “is not an inhibitor [-]”.
Regarding `CCCCCCCCCCCC(=O)OCC(O)CO` (stereo unspecified) [GLYCEROL MONOLAURATE], the Activity entry is “inhibitor [+]”.
With `CCCCCCCCCCCCCCCCCC(=O)OCC(O)CO` (stereo unspecified) [GLYCERYL MONOSTEARATE], the Activity result was “inhibitor [+]”.
On to `CCCCCCCC(=O)OCC(O)CO` (stereo unspecified) [MONOCTANOIN COMPONENT A], for which the Activity result was “inhibitor [+]”.
Turning to `CCCCCCCCCC(=O)OCC(O)CO` (stereo unspecified) [MONOCTANOIN COMPONENT B], the Activity entry is “inhibitor [+]”.
On the same count and under the same terms, next, `CCCCCCCCCCCCCCCC(=O)O.OCC(O)CO` [PALMITIC ACID + GLYCEROL]: “is not an inhibitor [-]”; `CCCCCCCCCCCCCCCC(=O)O` [PALMITIC ACID]: “is not an inhibitor [-]”; `CCCCCCCCCCCCCCCC(=O)OCC(COC(=O)CCCCCCCCCCCCCCC)OC(=O)CCCCCCCCCCCCCCC` [TRIPALMITIN]: “is not an inhibitor [-]”.

The values above are taken from ChEMBL document CHEMBL2074473, “Inhibitory effect of a bitter melon extract on the P-glycoprotein activity in intestinal Caco-2 cells” (Br J Pharmacol, 2004).
